Active and inactive are the calls of the source. The calls are words filed in the database; no cut-off is given here.

Chain of P2Y purinoceptor 12 (Homo sapiens) (Q9H244 whole entry): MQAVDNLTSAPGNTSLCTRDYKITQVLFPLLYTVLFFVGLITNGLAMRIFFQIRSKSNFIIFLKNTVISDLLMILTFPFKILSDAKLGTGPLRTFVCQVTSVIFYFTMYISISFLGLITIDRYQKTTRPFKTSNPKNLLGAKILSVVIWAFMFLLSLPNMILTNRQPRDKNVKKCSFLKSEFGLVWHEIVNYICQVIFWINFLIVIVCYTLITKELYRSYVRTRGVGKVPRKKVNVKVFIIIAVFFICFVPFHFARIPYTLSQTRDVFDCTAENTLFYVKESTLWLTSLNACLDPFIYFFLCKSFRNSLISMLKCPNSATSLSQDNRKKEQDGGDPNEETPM

In the experiment the target is P2Y purinoceptor 12 (Homo sapiens) (UniProt Q9H244). Put plainly: Agonist activity at P2Y12 in human platelets assessed as effect on VASP phosphorylation at 200 uM by CY-QUANT VASP/P2Y12 ELISA method. The essentials:
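VASP phosphorylation read by CY-QUANT VASP/P2Y12 ELISA kit, run per manufacturer's instructions. Platelets were exposed to PGE1, and PGE1-induced phosphorylation was set as 100%. ADP served as the P2Y12 agonist reference. Compounds were tested at 200 µM together with ADP. Per se effect at 200 µM was checked with PGE1 alone, without ADP.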
In general terms: An ELISA detects its analyte on a solid surface through an enzyme-linked reagent.
`CCn1nc2cccc([N+](=O)[O-])c2n1`: the outcome was inactive.

In the case of `CCCCCCCCn1nnc2c([N+](=O)[O-])cccc21`, the result was inactive.

Consider `CCCCCCCn1nnc2c([N+](=O)[O-])cccc21`, for which the result was inactive.

Consider `Cc1ccc(S(=O)(=O)n2nnc3c([N+](=O)[O-])cccc32)cc1`, for which the outcome was inactive.

In the case of `Cn1nnc2c([N+](=O)[O-])cccc21`, the outcome was inactive.

On to `CCn1nnc2c([N+](=O)[O-])cccc21`, for which the result was inactive.

In the case of `CCCCCn1nc2cccc([N+](=O)[O-])c2n1`, the outcome was inactive.

For the molecule `CCCCCn1nnc2c([N+](=O)[O-])cccc21`, the outcome was inactive.

Regarding `CCCCCCCn1nc2cccc([N+](=O)[O-])c2n1`, the result was inactive.

Turning to `O=[N+]([O-])c1cccc2c1nnn2CCCCl`, the outcome was inactive.

Consider `Cn1nnc2cccc([N+](=O)[O-])c21`, for which the outcome was inactive.

For the molecule `CCCn1nc2cccc([N+](=O)[O-])c2n1`, the outcome was inactive.

Regarding `O=[N+]([O-])c1cccc2nn(CCCCl)nc12`, the outcome was inactive.

As to `CCCCn1nnc2c([N+](=O)[O-])cccc21`, the outcome was inactive.

For `CCCCCCCCn1nc2cccc([N+](=O)[O-])c2n1`, the result was inactive.

With `CCCn1nnc2c([N+](=O)[O-])cccc21`, the result was inactive.

Regarding `O=[N+]([O-])c1cccc2nn(Cc3ccccc3)nc12`, the result was inactive.

Take `Cn1nc2cccc([N+](=O)[O-])c2n1`: the outcome was inactive.

Regarding `O=[N+]([O-])c1cccc2c1nnn2Cc1ccccc1`, the result was inactive.

`CCCCCCn1nnc2c([N+](=O)[O-])cccc21`: the result was inactive.

In the case of `CCCCCCn1nc2cccc([N+](=O)[O-])c2n1`, the result was inactive.

For `CCCCn1nc2cccc([N+](=O)[O-])c2n1`, the result was inactive.

`O=C(c1ccccc1)n1nnc2c([N+](=O)[O-])cccc21`: the result was inactive.

These data come from ChEMBL document CHEMBL4043160, “Facile alkylation of 4-nitrobenzotriazole and its platelet aggregation inhibitory activity” (Bioorg Med Chem, 2017).
